MT stabilize HCS: microtubule stabilization, imaging screen; HeLa tubulin immunostaining HCS, 24 h; share of cells brighter than vehicle mean+2SD; 200,000 tested, 0.83% active; % tubulin-high responders, % at 10 µM;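 active = plate Z-score above 3 for both tubulin-high and condensed-nucleus cell shares, with cell loss under 80%, at 10 µM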;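 also: anti alpha tubulin signal scored within the nucleus-defined area of each cell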
L major viab: reduces viability of Leishmania major promastigotes. resazurin fluorescence viability. inhibition, % at 10 µM. 200,000 tested, 9% active; in the data active = inhibition above about 50%;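 also: promastigotes grown with compound for 44 hours at 28 °C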
CHOP inhibitor: blocks CHOP induction under ER stress; CHO-K1 CHOP-promoter luciferase, tunicamycin-induced, 15-18 h; inhibition, % at 10 µM; 220,000 tested, 3.8% active;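 active = compounds that reduced the stress-induced luciferase reporter signal by more than about 70% of percent inhibition, limit read from the data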
Autophagy HCS: modulators of autophagy. calls only at 10 µM (by protocol). 190,000 tested, 0.98% active. MEF GFP-LC3 puncta imaging; test concentration mostly 10 µM. AID 463193;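 active = percentage of spot-positive cells more than 3 SD above its plate mean, without a fluorescence outlier flag or 80% toxicity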
Dynein cargo inh: dynein cargo transport inhibition; 3617.4 mouse cells, GR-EGFP nuclear translocation imaging; test concentration mostly 20 µM; stimulated with dexamethasone, 1 µM; stronger effect = lower value; z-score, hits read low; AID 1381; 220,000 tested, 0.47% active;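 active = plate z-score of nuclear minus cytoplasmic receptor signal below a set negative limit, without overly bright fluorescence or cell loss, cut at about -3.5 in these data, passing the limit was not always enough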;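 also: z-score of nuclear minus cytoplasmic ring GR-EGFP intensity difference per well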
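Buffer or medium: tet-free, stripped-serum medium; reagent: dexamethasone at 1.0 µM final, 30 min; incubation: 48 h induction, 1 h compound, 30 min dex at 37 °C; measured by: formaldehyde fixation, Hoechst nuclear stain, 10x automated fluorescence imaging; read-out: nuclear-to-cytoplasmic GR-EGFP distribution per well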
bCat nuc transl: beta-catenin nuclear translocation modulation | HeLa beta-catenin nuclear translocation, immunofluorescence imaging | nuclear translocation activity, % at 5 µM | 190,000 tested, 0.3% active | AID 1665;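 active = nuclear translocation activity above 50% at 5 µM, with a well cell count of 50 or more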;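 also: per-cell ratio of nuclear to cytoplasmic median beta-catenin stain intensity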
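Read-out: Nuclear/cytoplasmic beta-catenin signal ratio, % activation | Assay system: Human HeLa cell line | Times: 24 h compound exposure at 37°C, 5% CO2 | Signal: Fluorescence imaging of beta-catenin antibody stain plus DAPI | Dosing: 5 µM primary, 0.02–20 µM confirmation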
Hits are given with their value; i = inactive; nt = not tested or not shown. Rows were chosen to be rich in hits. Some 12% of all compounds tested hit in one or more screens of this group.

SMILES | MT stabilize HCS | L major viab | CHOP inhibitor | Autophagy HCS | Dynein cargo inh | bCat nuc transl
COCCCN(CC(=O)Nc1ccc(N2CCOCC2)cc1)S(=O)(=O)c1ccc(Cl)cc1 | i | i | i | i | i | i
CC1CC(C)(C)CC2(C1)NC(=O)N(CC(=O)NC1CCCc3ccccc31)C2=O (centres undefined) | i | i | i | i | i | nt
Oc1[nH]c(=S)sc1/C=C1\C(c2ccccc2)=Nc2ccccc21 | i | 83 | i | i | i | nt
COc1ccc(-n2nc([N+](=O)[O-])c(=NCCc3ccccc3)n2O)cc1 | i | 96 | i | i | i | i
COc1ccc(C(CNC(=O)c2cccc(Br)c2)N2CCCC2)cc1 (centres undefined) | i | 54 | i | i | i | nt
CN(CCC#N)C(=O)CC1(Cc2ccccc2)CCOC(C)(C)C1 (centres undefined) | nt | nt | i | nt | i | i
CC(C)(C)NC(=O)COc1ccc(CNCc2cccs2)cc1 | i | 77 | i | i | i | i
CC1=C(C(=O)N(C)C)C(c2ccc(N3CCOCC3)cc2)NC(=O)N1 (centres undefined) | i | i | i | i | i | i
CCOC(=O)C1CCN(C(=O)c2sccc2Cl)CC1 | nt | nt | i | nt | i | i
COc1cc(-c2nnc(SCC(=O)N(C)C3CCS(=O)(=O)C3)o2)cc(OC)c1OC (centres undefined) | i | i | i | i | i | i
CCOc1ccc(Br)cc1C1C(C(=O)OC)=C(N)Oc2cc(N(C)C)ccc21 (centres undefined) | i | 100.1 | i | i | i | i
CCOc1ccc(NC2=C(OC)C(=O)c3ccccc3C2=O)cc1 | i | i | i | i | i | i
COc1ccc(NC(=S)NCCSc2ccc(Cl)cc2)c(OC)c1 | i | 99.9 | i | i | i | nt
COc1ccc(COc2cc(-c3cccc(OC)c3)nc3ccc(NC(=O)C(C)C)cc23)cc1 | i | 100 | i | i | i | nt
Cc1ccc(Cn2ccc(NC(=O)c3cc(-c4cccc(Cl)c4)on3)n2)cc1 | i | 76.5 | i | i | i | i
Cc1cc(C)cc(OCC(=O)OC/C(O)=C(\C#N)c2nc3ccccc3[nH]2)c1 | i | i | 79 | i | i | i
Cc1ccccc1C(=O)NNC(=O)CSc1nnc(-c2ccncc2)n1-c1ccccc1 | i | i | i | i | i | i
COc1ccc(C(c2nnnn2C2CCCC2)N2CCN(c3ccccc3)CC2)cc1 (centres undefined) | i | 63 | i | i | i | i
CNc1nc(OCC(F)(F)F)nc(N2CCN(C34CC5CC(CC(C5)C3)C4)CC2)n1 | i | i | nt | i | i | nt
CCC(c1nnnn1C1CCCCC1)N(Cc1ccco1)Cc1cc2ccc(OC)cc2[nH]c1=O (centres undefined) | i | 74 | i | i | i | i
Cc1ccccc1NC(NC(=O)c1cccs1)C(Cl)(Cl)Cl (centres undefined) | i | 72.4 | i | i | i | i
CCN1C(c2ccc(F)cc2)=CS/C1=C(\C#N)c1nnc2n1-c1ccccc1SC2 | i | 72 | i | i | i | i
CN(C)CCCOc1ccc2c(c1)Sc1ccccc1CC2=O | i | 100 | i | i | i | i
Cc1ccc(NC(=O)c2ccccc2Cl)c(Cl)c1 | i | i | i | i | i | i
O=C(NC(=S)N1CCc2ccccc21)c1ccccc1Br | i | i | i | i | i | i
SMILES | MT stabilize HCS | L major viab | CHOP inhibitor | Autophagy HCS | Dynein cargo inh | bCat nuc transl
CCOC(=O)c1ccc(NC(=O)CN2C(=O)NC3(CCCCCC3)C2=O)cc1 | i | 91 | i | i | i | i
CCOc1ccc(NS(=O)(=O)c2cc(NC(=O)CCS(=O)(=O)c3ccc(C)cc3)ccc2OC)cc1 | i | 60 | i | i | i | i
CCc1ccc(OCCOCC(O)CNC(C)CC)cc1 (centres undefined) | i | i | i | i | i | i
CCOP(=O)(OCC)c1nc(-c2ccc(Cl)cc2Cl)oc1N1CCOCC1 | i | i | i | i | i | i
CCc1ccc(-c2cc(C(=O)NCc3ccccn3)c3ccccc3n2)cc1 | i | 97 | i | i | i | i
Cc1ccc(C(=O)N2CCN(c3cccc(Cl)c3)CC2)cc1C | 23.7 | i | nt | i | i | i
Cc1cc(C)c2sc(N(CCN(C)C)C(=O)c3c(F)cccc3F)nc2c1 | i | i | i | i | i | nt
Cc1ccc(NC(=O)c2cc(NC(=O)c3ccco3)ccc2N2CCOCC2)cc1 | i | i | i | i | i | nt
Cc1nn(Cc2nnc(SCC(=O)Nc3ccc(Cl)cc3)n2C)c(C)c1[N+](=O)[O-] | nt | nt | i | nt | i | i
CCc1ccc(NC(=S)N(CCCN2CCOCC2)Cc2ccco2)cc1 | i | i | i | i | i | i
CC(=O)c1cccc(NC(=O)Nc2cc3sccc3n2C)c1 | i | i | i | i | i | i
COc1cccc(-c2cc(C(=O)Nc3cc(C)on3)no2)c1 | i | i | i | i | i | i
CC1(C)CC(=O)C2=C(C1)N(Cc1ccccc1)C(=O)C2(O)C(F)(F)F (centres undefined) | i | 65.5 | i | i | i | i
O=c1[nH]c2ccccc2n2c(-c3ccncc3)nnc12 | i | i | i | i | i | i
Cc1ccc(C(=O)CSc2cnc3ccccc3n2)cc1C | i | i | i | i | i | nt
O=C(c1ccccc1)c1c[nH]c(C(=O)NNc2cccc(Cl)n2)c1 | i | i | i | i | i | i
OC(COc1ccc(-c2ccccc2)cc1)CN1CCOCC1 (centres undefined) | i | 93.2 | i | i | i | i
COc1ccc(Nc2nc(OC)nc(N3CCN(c4ccc(OC)cc4)CC3)n2)cc1 | i | i | 77 | i | i | i
CN(C)CCCN(C(=O)COc1ccccc1)c1nc2ccc(Cl)cc2s1 | i | i | i | i | i | i
CCN(CC)c1ccc(/C=N/NC(=O)c2ccco2)c(O)c1 | nt | nt | i | nt | i | i
CCOCCCNC(=O)C(c1ccccc1)N(Cc1ccc2c(c1)OCO2)C(=O)CNC(C)=O (centres undefined) | i | i | i | i | i | i
CCOC(=O)c1nc(NCc2ccccc2)c2ccccc2n1 | i | 52 | i | i | i | i
O=C(NC1CCCCC1)N1CCC(c2nc(-c3ccc(S(=O)(=O)N4CCCC4)cc3)no2)CC1 | 35.1 | 75.0 | i | i | i | i
CC(NC(=O)c1cccc(Cn2cc([N+](=O)[O-])cn2)c1)c1ccc(C(C)(C)C)cc1 (centres undefined) | 46 | i | i | i | i | nt
O=C(N/N=C/c1ccc(Cl)cc1Cl)c1cccc(F)c1 | i | i | i | i | i | i
Cc1cccc(N2CCN(Cc3cn(C)nc3-c3ccccc3F)CC2)n1 | 34 | i | i | i | i | 103
C=CCN1C(c2ccccc2)=CS/C1=C(/C#N)c1nnc(N2CCOCC2)n1-c1ccccc1 | i | 74 | i | i | i | i
Oc1ccc2ccccc2c1N=Nc1ccccn1 | i | 100 | i | i | i | i
COc1cccc2[nH]c3c(N4CCCCC4)ncnc3c12 | i | 96 | i | i | i | i
CCCC(C)C(=O)Nc1ccc(S(=O)(=O)Nc2nccs2)cc1 (centres undefined) | i | i | i | i | i | i

Bioassay records deposited in PubChem BioAssay by several laboratories.
